For data set [1] the following is noted: human, microsomes, pH 7.4.
The test system of data set [2] is S. aureus USA500 (MRSA). Description: MIC, broth microdilution. The class given is cell-based, Staphylococcus aureus. (Broth dilution looks for growth in wells or tubes with falling amounts of substance.)
In data set [3] the test system is S. aureus NRS194 (MRSA). Description: MBC, plating onto TSA. Format: cell-based, Staphylococcus aureus.
Data set [4] deals with S. aureus NRS19 (VISA). Description: MIC, broth microdilution. Format: cell-based, Staphylococcus aureus.
For data set [5], the system named is S. aureus USA 400 (MRSA). Description: MBC, plating onto TSA. Format: cell-based, Staphylococcus aureus.
Data set [6] relates to S. aureus NRS194 (MRSA). Description: MIC, broth microdilution. The class given is cell-based, Staphylococcus aureus.
Data set [7] has as its system S. aureus VRS1 (VRSA). Description: MIC, broth microdilution. Format: cell-based, Staphylococcus aureus.
The subject of data set [8] is S. aureus VRS4 (VRSA). Description: MIC, broth microdilution. Format: cell-based, Staphylococcus aureus.
Data set [9] has as its system S. aureus NRS37 (VISA). Description: MBC, plating onto TSA. Format: cell-based, Staphylococcus aureus.
Data set [10] in a line: Microsomal stability analysis.
In data set [11] the test system is S. aureus USA500 (MRSA). Description: MBC, plating onto TSA. The class given is cell-based, Staphylococcus aureus.
Data set [12] has as its system methicillin-resistant Staphylococcus aureus (MRSA) ATCC 43300. Description: MIC, broth microdilution. The class given is cell-based. Particulars: MRSA ATCC 43300.
The subject of data set [13] is S. aureus NRS107 (MRSA). Description: MIC, broth microdilution. The class given is cell-based, Staphylococcus aureus.
The subject of data set [14] is MRSA USA300. Description: Time-kill analysis. The class given is cell-based, Staphylococcus aureus. Particulars: MRSA USA300, 3 × MIC, 37 °C. The method, boiled down: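 Late-log-phase cells diluted to ~1 × 10^8 CFU/mL in MHB and exposed to test compound or vancomycin in triplicate at 37 °C. 20 μL samples taken at 0, 2, 4, 6, 8, 10, 12 and 24 h, serially diluted in PBS, and plated on TSA. Plates incubated 18–20 h at 37 °C, then viable CFU/mL counted. Data given as mean ± standard deviation.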

Data set [15] concerns S. aureus VRS5 (VRSA). Description: MBC, plating onto TSA. Format: cell-based, Staphylococcus aureus.
Data set [16] relates to S. aureus USA300 (MRSA). Description: MBC, plating onto TSA. Format: cell-based, Staphylococcus aureus.
Data set [17] concerns S. aureus NRS119 (MRSA). Description: MBC, plating onto TSA. Format: cell-based, Staphylococcus aureus.
In data set [18] the test system is S. aureus VRS4 (VRSA). Description: MBC, plating onto TSA. The class given is cell-based, Staphylococcus aureus.
In data set [19] the test system is S. aureus USA300 (MRSA). Description: MIC, broth microdilution. The class given is cell-based, Staphylococcus aureus.
The test system of data set [20] is S. aureus NRS107 (MRSA). Description: MBC, plating onto TSA. The class given is cell-based, Staphylococcus aureus.
For data set [21], the system named is S. aureus ATCC 43300 (MRSA). Description: MBC, plating onto TSA. Format: cell-based, Staphylococcus aureus.
Data set [22] relates to S. aureus NRS119 (MRSA). Description: MIC, broth microdilution. Format: cell-based, Staphylococcus aureus.
The test system of data set [23] is S. aureus NRS19 (VISA). Description: MBC, plating onto TSA. The class given is cell-based, Staphylococcus aureus.
Data set [24] concerns S. aureus NRS1 (VISA). Description: MBC, plating onto TSA. Format: cell-based, Staphylococcus aureus.
Data set [25] deals with S. aureus NRS37 (VISA). Description: MIC, broth microdilution. Format: cell-based, Staphylococcus aureus.
In data set [26] the test system is S. aureus VRS5 (VRSA). Description: MIC, broth microdilution. The class given is cell-based, Staphylococcus aureus.
The subject of data set [27] is S. aureus VRS1 (VRSA). Description: MBC, plating onto TSA. The class given is cell-based, Staphylococcus aureus.
Data set [28] concerns S. aureus NRS1 (VISA). Description: MIC, broth microdilution. Format: cell-based, Staphylococcus aureus.
For data set [29], the system named is S. aureus USA 400 (MRSA). Description: MIC, broth microdilution. The class given is cell-based, Staphylococcus aureus.
Data set [30] has as its system two VISA isolates. Description: MIC against VISA isolates. The note with it: Staphylococcus aureus. The class given is cell-based.
The subject of data set [31] is human embryonic kidney (HEK293) cell line. Description: In vitro cytotoxicity, MTS assay. The note with it: 40 μg/mL.
Setting [32] is: human liver microsomes, with NADPH.
Setting [33] is: Staphylococcus aureus, MRSA|USA500.
Where [34] appears, read: Staphylococcus aureus, MRSA|NRS194.
Setting [35] is: Staphylococcus aureus, NRS19|VISA.
[36] abbreviates: Staphylococcus aureus, MRSA|USA400.
Where [37] appears, read: Staphylococcus aureus, NRS37|VISA.
Where [38] appears, read: Staphylococcus aureus, ATCC43300|MRSA.
[39] abbreviates: Staphylococcus aureus, MRSA|NRS107.
Setting [40] is: Staphylococcus aureus, MRSA|USA300.
Setting [41] is: Staphylococcus aureus, MRSA|NRS119.
Setting [42] is: Staphylococcus aureus, NRS1|VISA.

Converted amounts (≈) assume the structure as drawn. “Also recorded” adds a separate entry of the source. Read-outs that look alike come from different tables or passages of the source.

Consider `CC(=O)CC(c1ccccc1)c1c(O)c2ccccc2oc1=O` (centres unmarked) [Warfarin], for which, in [1], the “NADPH-dependent CLint” value amounted to 0.0 µL/min/mg and the “NADPH-free CLint” value amounted to 0.0 µL/min/mg.

The MIC is the lowest concentration that inhibits growth of the organism. One may read the MBC as the lowest tested concentration that kills the bacteria rather than only halting them. Low values mean greater bactericidal potency, high ones weaker bactericidal potency. With `[H]/N=C(/N)NN=C(C)c1sc(-c2ccc(C#CCCCC)cc2)nc1C` [compound 5, (Z)-2-(1-(2-(4-(Hex-1-yn-1-yl)phenyl)-4-methylthiazol-5-yl)ethylidene) hydrazinecarboximidamide], the minimum inhibitory concentration (MIC) in [2] (USA500 (MRSA)), in data set [4] (NRS19 (VISA)), in data set [6] (NRS194 (MRSA)), in data set [7] (VRS1 (VRSA)), in [8] (VRS4 (VRSA)) and in data set [12] was 1.4 µg/mL (≈ 3.96 µM) in each case. Also, the MIC in data set [13] (NRS107 (MRSA)) turned out to be 1.4 µg/mL (≈ 3.96 µM); in data set [19] (USA300 (MRSA)) it was 1.4 µg/mL (≈ 3.96 µM); in data set [22] (NRS119 (MRSA)), 1.4 µg/mL (≈ 3.96 µM); in data set [25] (NRS37 (VISA)), 1.4 µg/mL (≈ 3.96 µM); in data set [26] (VRS5 (VRSA)), 2.8 µg/mL (≈ 7.92 µM); in [28] (NRS1 (VISA)), 0.7 µg/mL (≈ 1.98 µM). In addition, in data set [29] (USA 400 (MRSA)), the MIC was found to be 1.4 µg/mL (≈ 3.96 µM). Further, the minimal bactericidal concentration (MBC) turned out to be 1.4 µg/mL (≈ 3.96 µM) in data set [3] (NRS194 (MRSA)); 1.4 µg/mL (≈ 3.96 µM) in [5] (USA 400 (MRSA)); 1.4 µg/mL (≈ 3.96 µM) in data set [9] (NRS37 (VISA)); 1.4 µg/mL (≈ 3.96 µM) in data set [11] (USA500 (MRSA)); 2.8 µg/mL (≈ 7.92 µM) in [15] (VRS5 (VRSA)); 1.4 µg/mL (≈ 3.96 µM) in [16] (USA300 (MRSA)). Also, the MBC in data set [17] (NRS119 (MRSA)) was determined as 1.4 µg/mL (≈ 3.96 µM); in data set [18] (VRS4 (VRSA)), 2.8 µg/mL (≈ 7.92 µM); in [20] (NRS107 (MRSA)), 1.4 µg/mL (≈ 3.96 µM); in data set [21] (ATCC 43300 (MRSA)), 1.4 µg/mL (≈ 3.96 µM); in data set [23] (NRS19 (VISA)) it was 1.4 µg/mL (≈ 3.96 µM); in data set [24] (NRS1 (VISA)) it was 0.7 µg/mL (≈ 1.98 µM). Moreover, the MBC in data set [27] (VRS1 (VRSA)) came out at 1.4 µg/mL (≈ 3.96 µM). For the same compound, in data set [10] (setting [32]), the “NADPH-dependent CLint” value turned out to be 3.7 µL/min/mg. Moreover, the “NADPH-dependent T1/2” value in data set [10] (setting [32]) is above 4 h. Moreover, the “NADPH-free T1/2” value in data set [10] (human liver microsomes, without NADPH) is above 4 h. Moreover, in [10] (pooled human liver microsomes), the half-life entry was “exceeds 4 hours”. For the same compound, in data set [14], the “time to completely eradicate MRSA growth” value is at most 4 h.

With `[H]/N=C(\N)NN=C(C)c1sc(-c2ccc(-c3cccc4ccccc34)cc2)nc1C` [compound 25, (E)-2-(1-(4-Methyl-2-(4-(naphthalen-1-yl)phenyl)thiazol-5-yl)ethylidene)hydrazinecarboximidamide], the MIC in data set [2] (setting [33]) is 1.6 µg/mL (≈ 4 µM); in data set [4] (setting [35]), 1.6 µg/mL (≈ 4 µM); in data set [6] (setting [34]) it was 1.6 µg/mL (≈ 4 µM); in [7] (Staphylococcus aureus, VRSA), 3.2 µg/mL (≈ 8.01 µM); in data set [8] (Staphylococcus aureus, VRSA), 3.2 µg/mL (≈ 8.01 µM); in data set [30], 1.6 µg/mL (≈ 4 µM). Besides, the minimum inhibitory concentration (MIC) in data set [12] (setting [38]) came to 1.6 µg/mL (≈ 4 µM); in [13] (setting [39]), 1.6 µg/mL (≈ 4 µM); in data set [19] (setting [40]), 1.6 µg/mL (≈ 4 µM); in data set [22] (setting [41]), 1.6 µg/mL (≈ 4 µM); in [25] (setting [37]), 1.6 µg/mL (≈ 4 µM); in data set [26] (Staphylococcus aureus, VRSA) it was 3.2 µg/mL (≈ 8.01 µM). Further, the MIC in data set [28] (setting [42]) and in data set [29] (setting [36]) was 1.6 µg/mL (≈ 4 µM) throughout. In addition, the minimum bactericidal concentration (MBC) in [3] (setting [34]) worked out at 1.6 µg/mL (≈ 4 µM); in [5] (setting [36]), 1.6 µg/mL (≈ 4 µM); in [9] (setting [37]), 1.6 µg/mL (≈ 4 µM); in [11] (setting [33]) it was 3.2 µg/mL (≈ 8.01 µM); in data set [15] (Staphylococcus aureus, VRSA) it was 3.2 µg/mL (≈ 8.01 µM); in data set [16] (setting [40]) it was 1.6 µg/mL (≈ 4 µM). The MBC in [17] (setting [41]) is 1.6 µg/mL (≈ 4 µM); in [18] (Staphylococcus aureus, VRSA) it was 3.2 µg/mL (≈ 8.01 µM); in data set [20] (setting [39]), 1.6 µg/mL (≈ 4 µM); in data set [21] (setting [38]) it was 1.6 µg/mL (≈ 4 µM); in data set [23] (setting [35]), 1.6 µg/mL (≈ 4 µM); in data set [24] (setting [42]), 1.6 µg/mL (≈ 4 µM). The same compound gave an MBC in data set [27] (Staphylococcus aureus, VRSA) of 3.2 µg/mL (≈ 8.01 µM). The “time to completely eradicate MRSA growth” value in data set [14] stood at 10 h. Also, the “toxicity to mammalian cells (MTS assay)” value in data set [31] is reported as “not toxic; also recorded: improved toxicity profile”.

Values taken from article PMC4716659 (European journal of medicinal chemistry, 2015).
